Broadly, the IC50 is the midpoint of a concentration-inhibition curve. In general, inhibition refers to the relative decrease from the control value, in per cent.

Here are results for 33 compounds from ChEMBL document CHEMBL1153198, “Design, synthesis and prostate cancer cell-based studies of analogs of the Rho/MKL1 transcriptional pathway inhibitor, CCG-1423” (Bioorg Med Chem Lett, 2010).

Assay [1] deals with Transforming protein RhoA/Rho-related GTP-binding protein RhoC (Homo sapiens, UniProt P61586+P08134). The assay can be described thus: Inhibition of RhoA/C-mediated transcriptional response in human PC3 cells by serum response factor-luciferase reporter gene assay. Format: cell-based. The conditions noted are these: pc-3. A general note: A reporter such as luciferase makes a cellular process visible.

Assay [2] relates to PC-3. The assay can be described thus: Cytotoxicity against human PC3 cells assessed as inhibition of mitochondrial metabolism at 100 uM by WST-1 assay. The class given is functional. Background: Tetrazolium assays rely on reduction of a dye to a coloured formazan, in cell work by metabolically active cells.
The test system of assay [3] is PC-3. The assay can be described thus: Antiinvasive activity in human PC3 cells at 10 uM by Matrigel cell invasion assay. The class given is functional. In outline:
(§1)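 PC-3 cells (2 × 10^5) were seeded in low-serum DMEM (0.5% FBS) in the upper chamber of 24-well Matrigel inserts, with compound or DMSO. The lower well held the same 0.5% FBS medium, and cells were incubated 24 h at 37 °C in 5% CO2. Inserts were methanol-fixed, stained with 0.5% crystal violet, and non-invaded cells were wiped off. Stain was extracted in 20% acetic acid and read at 595 nm.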

Assay [4] relates to PC-3. The assay can be described thus: Antiinvasive activity in human PC3 cells at 100 uM by Matrigel cell invasion assay. The class given is functional. The procedure, abridged:
as §1

Assay [5] has as its system PC-3. Kind of assay: Cytotoxicity against human PC3 cells assessed as inhibition of mitochondrial metabolism at 10 uM by WST-1 assay. Format: functional.

In the case of `O=C(CC1CCCCN1C(=O)c1cc(C(F)(F)F)cc(C(F)(F)F)c1)Nc1ccc(Cl)cc1` (centres undefined), the IC50 in assay [1] is 9.5 µM. Further, the inhibition at 100 µM in the assay with PC-3 [2] was 14%.

In the case of `O=C(NCCC(=O)N1CCc2cc(Cl)ccc21)c1cc(C(F)(F)F)cc(C(F)(F)F)c1`, the IC50 in assay [1] amounted to 13 µM. Also, the “inhibition (INH)” value with PC-3 [3] amounted to 0%. Moreover, at 100 µM the inhibition in the assay with PC-3 [4] was 0%.

On to `O=C(c1cc(C(F)(F)F)cc(C(F)(F)F)c1)N1CCC(Nc2ccc(Cl)cc2)CC1`, for which the IC50 in assay [1] was 10.8 µM. Besides, in the assay on PC-3 [5], the inhibition at 10 µM was 19%. Besides, the inhibition at 100 µM in the assay on PC-3 [2] came out at 0%.

In the case of `O=C(Nc1ccc(Cl)cc1)c1ccc(NC(=O)c2cc(C(F)(F)F)cc(C(F)(F)F)c2)cc1`, the IC50 in assay [1] was over 100 µM. This compound gave an inhibition at 100 µM in the assay with PC-3 [4] of 0%.

For the compound `CN(C(=O)CCNC(=O)c1cc(C(F)(F)F)cc(C(F)(F)F)c1)c1ccc(Cl)cc1`, in assay [1], the IC50 is over 100 µM.

`O=C(Nc1ccc(Cl)cc1)C1CCCN1C(=O)c1cc(C(F)(F)F)cc(C(F)(F)F)c1` (centres undefined): in assay [1], the IC50 turned out to be 69 µM. Besides, testing at 100 µM in the assay on PC-3 [4] gave an inhibition of 78%.

In assay [1], `FC(F)(F)c1cc(CNCCCNc2ccc(Cl)cc2)cc(C(F)(F)F)c1` had an IC50 of 9.1 µM. 100 µM produced 86% inhibition with PC-3 [4].

Regarding `O=C(CONC(=O)c1cccc(C(F)(F)F)c1)Nc1ccc(Cl)cc1`, in assay [1], the IC50 was determined as 27 µM. Moreover, the inhibition at 10 µM in the assay with PC-3 [5] worked out at 0%. Also, in the assay on PC-3 [2], the inhibition at 100 µM was determined as 58%.

Take `O=C(CONC(=O)c1cc(C(F)(F)F)cc(C(F)(F)F)c1)Nc1ccc(Cl)cc1`: in assay [1], the IC50 worked out at 4.7 µM.

With `O=C(N[C@@H]1CCC[C@@H]1C(=O)Nc1ccc(Cl)cc1)c1cc(C(F)(F)F)cc(C(F)(F)F)c1`, the IC50 in assay [1] was over 100 µM.

Turning to `O=C(CONC(=O)c1cc(C(F)(F)F)cc(C(F)(F)F)c1)Nc1ccccc1`, the IC50 in assay [1] was determined as 36 µM. In addition, the inhibition at 10 µM in the assay with PC-3 [5] worked out at 0%. Besides, in the assay on PC-3 [2], the inhibition at 100 µM was determined as 37%.

The compound `O=C(NCc1csc(-c2ccc(Cl)cc2)n1)c1cc(C(F)(F)F)cc(C(F)(F)F)c1` displayed an IC50 in assay [1] of 4.1 µM.

For the compound `O=C(CCCNC(=O)c1cc(C(F)(F)F)cc(C(F)(F)F)c1)Nc1ccc(Cl)cc1`, the IC50 in assay [1] stood at 21 µM.

In assay [1], `O=C(Nc1cc(C(F)(F)F)cc(C(F)(F)F)c1)C1CCN(C(=O)c2ccc(Cl)cc2)CC1` yielded an IC50 of 10 µM. Moreover, the inhibition at 10 µM with PC-3 [5] came out at 10%. Besides, the inhibition at 100 µM in the assay on PC-3 [2] amounted to 88%.

For the compound `O=C(CCNC(=O)c1cc(C(F)(F)F)cc(C(F)(F)F)c1)NCc1ccc(Cl)cc1`, the IC50 in assay [1] is over 100 µM.

With `O=C(Nc1ccc(Cl)cc1)C1CCN(C(=O)c2cc(C(F)(F)F)cc(C(F)(F)F)c2)C1` (centres undefined), in assay [1], the IC50 was determined as 16.3 µM. Further, the inhibition at 100 µM in the assay on PC-3 [2] came out at 67%.

For `O=C(CCNC(=O)c1cc(C(F)(F)F)cc(C(F)(F)F)c1)Nc1ccc(Cl)cc1`, the IC50 in assay [1] worked out at 38 µM. In addition, in the assay on PC-3 [2], the inhibition at 100 µM was 10%.

In the case of `O=C(CNC(=O)c1cc(C(F)(F)F)cc(C(F)(F)F)c1)Nc1ccc(Cl)cc1`, the IC50 in assay [1] came out at 33 µM.

Regarding `O=C(CONC(=O)c1ccc(Cl)cc1)Nc1cc(C(F)(F)F)cc(C(F)(F)F)c1`, the IC50 in assay [1] worked out at 8.6 µM.

In assay [1], `O=C(c1cc(C(F)(F)F)cc(C(F)(F)F)c1)N1CCC(=O)N(c2ccc(Cl)cc2)CC1` displayed an IC50 of over 100 µM.

Take `O=C(CC1CC(c2cc(C(F)(F)F)cc(C(F)(F)F)c2)=NO1)Nc1ccc(Cl)cc1` (centres undefined): the IC50 in assay [1] was determined as 4.2 µM. Moreover, the inhibition at 100 µM in the assay with PC-3 [2] is 38%.

`O=C(Nc1ccccc1C(=O)Nc1ccc(Cl)cc1)c1cc(C(F)(F)F)cc(C(F)(F)F)c1` came in with an IC50 in assay [1] of over 100 µM.

For `O=C(CONC(=O)c1ccccc1)Nc1ccc(Cl)cc1`, the IC50 in assay [1] is over 100 µM.

In assay [1], `O=C(CONC(=O)c1ccc(C(F)(F)F)cc1)Nc1ccc(Cl)cc1` showed an IC50 of 29 µM. Also, the inhibition at 10 µM in the assay on PC-3 [5] turned out to be 0%. Also, in the assay with PC-3 [2], the inhibition at 100 µM was 56%.

Compound `O=C(Nc1ccc(Cl)cc1)C1CCN(C(=O)c2cc(C(F)(F)F)cc(C(F)(F)F)c2)CC1` gave an IC50 in assay [1] of 16 µM.

As for `O=C(NCCCOc1ccc(Cl)cc1)c1cc(C(F)(F)F)cc(C(F)(F)F)c1`, in assay [1], the IC50 was 8.9 µM. The compound also returned an inhibition at 100 µM with PC-3 [4] of 26%.

Take `O=C(NCCCNc1ccc(Cl)cc1)c1cc(C(F)(F)F)cc(C(F)(F)F)c1`: the IC50 in assay [1] was found to be 5.1 µM.

In assay [1], `O=C(CCc1cn(-c2cc(C(F)(F)F)cc(C(F)(F)F)c2)nn1)Nc1ccc(Cl)cc1` showed an IC50 of over 100 µM.

`O=C(CCNCc1cc(C(F)(F)F)cc(C(F)(F)F)c1)Nc1ccc(Cl)cc1` gave an IC50 in assay [1] of 8.1 µM. In addition, the inhibition (INH) with PC-3 [3] worked out at 47%.

As for `O=C(NCCc1cn(-c2ccc(Cl)cc2)nn1)c1cc(C(F)(F)F)cc(C(F)(F)F)c1`, the IC50 in assay [1] is over 100 µM.

Regarding `O=C(CONC(=O)c1cc(C(F)(F)F)cc(C(F)(F)F)c1)Nc1cccc(Cl)c1`, the IC50 in assay [1] stood at 5.9 µM.

On to `O=C(Nc1ccc(Cl)cc1)c1cccc(NC(=O)c2cc(C(F)(F)F)cc(C(F)(F)F)c2)c1`, for which the IC50 in assay [1] came to 1.7 µM.

In assay [1], `O=C(CCCCNC(=O)c1cc(C(F)(F)F)cc(C(F)(F)F)c1)Nc1ccc(Cl)cc1` yielded an IC50 of over 100 µM.
